# Test results taken from ChEMBL document CHEMBL1140072, “Discovery of novel and cardioselective diltiazem-like calcium channel blockers via virtual screening” (J Med Chem, 2008).
# Tests used:
# [1] = Negative inotropic activity in guinea pig left atrium assessed as decrease in atrial tension at 5 uM relative to control; assay type: functional, Cavia porcellus, Cardiac atrium; design: scale not given: the % may be the effect or the level left
# [2] = Negative inotropic activity in guinea pig left atrium assessed as decrease in atrial tension relative to control; assay type: functional, tissue-based; details: Cavia porcellus, Cardiac atrium
# Ileum [3] = experiment: Vasorelaxant activity in K+-depolarized guinea pig ileum longitudinal smooth muscle assessed as inhibition of calcium-induced contraction at 100 uM; assay type: functional; details: Cavia porcellus
# Aorta [4] = experiment: Vasorelaxant activity in K+-depolarized guinea pig aorta assessed as inhibition of calcium-induced contraction at 100 uM; assay type: functional; details: Cavia porcellus
# [5] = Negative chronotropic activity in guinea pig spontaneously beating right atrium assessed as decrease in atrial rate at 100 uM relative to control; assay type: functional, tissue-based, Cavia porcellus, Cardiac atrium; design: scale not given: the % may be the effect or the level left
# Ileum [6] = experiment: Vasorelaxant activity in K+-depolarized guinea pig ileum longitudinal smooth muscle assessed as inhibition of calcium-induced contraction; assay type: functional, tissue-based; details: Cavia porcellus
# [7] = Negative chronotropic activity in guinea pig spontaneously beating right atrium assessed as decrease in atrial rate at 100 uM relative to control; design: scale not given: the % may be the effect or the level left
# [8] = Negative inotropic activity in guinea pig left atrium assessed as decrease in atrial tension at 50 uM relative to control; assay type: functional, tissue-based, Cavia porcellus, Cardiac atrium; design: scale not given: the % may be the effect or the level left
# Ileum [9] = experiment: Vasorelaxant activity in K+-depolarized guinea pig ileum longitudinal smooth muscle assessed as inhibition of calcium-induced contraction at 50 uM; assay type: functional; details: Cavia porcellus
# Ileum [10] = experiment: Vasorelaxant activity in K+-depolarized guinea pig ileum longitudinal smooth muscle assessed as inhibition of calcium-induced contraction at 10 uM; assay type: functional; details: Cavia porcellus
# Aorta [11] = experiment: Vasorelaxant activity in K+-depolarized guinea pig aorta assessed as inhibition of calcium-induced contraction at 50 uM; assay type: functional; details: Cavia porcellus
# [12] = Negative inotropic activity in guinea pig left atrium assessed as decrease in atrial tension at 100 uM relative to control; assay type: functional, tissue-based, Cavia porcellus, Cardiac atrium; design: scale not given: the % may be the effect or the level left
# [13] = Negative inotropic activity in guinea pig left atrium assessed as decrease in atrial tension at 1 uM relative to control; assay type: functional, Cavia porcellus, Cardiac atrium; design: scale not given: the % may be the effect or the level left
# [14] = Negative chronotropic activity in guinea pig spontaneously beating right atrium assessed as decrease in atrial rate at 10 uM relative to control; assay type: functional, Cavia porcellus, Cardiac atrium; design: scale not given: the % may be the effect or the level left
# [15] = Negative inotropic activity in guinea pig left atrium assessed as decrease in atrial tension at 10 uM relative to control; assay type: functional, Cavia porcellus, Cardiac atrium; design: scale not given: the % may be the effect or the level left
# L-type calcium channel = L-type calcium channel (Rattus norvegicus, UniProt P22002+P27732+Q02485); experiment: Displacement of [3H]diltiazem from L-type calcium channel in Sprague-Dawley rat cardiac myocytes at 10 uM; assay type: cell-based; details: probe [3H]diltiazem, read-out: Activity
# [16] = target: Voltage-gated L-type calcium channel (Rattus norvegicus, UniProt P22002+Q02485+P27732); experiment: Displacement of [3H]diltiazem from L-type calcium channel in Sprague-Dawley rat cardiac myocytes; assay type: cell-based
# Summary of the method: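 Rat cardiomyocyte preparation. [3H]diltiazem at 5 nM is incubated with test compound at increasing concentrations from 0.1 nM to 100 µM. The readout is the inhibition of [3H]diltiazem binding to the benzothiazepine site.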
# [17] = Dissociation constant, pKa of the compound; assay type: physicochemical
# Summary of the method: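 pKa values are calculated in silico, not measured experimentally.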
# [18] = Negative chronotropic activity in guinea pig spontaneously beating right atrium assessed as decrease in atrial rate at 5 uM relative to control; assay type: functional, Cavia porcellus, Cardiac atrium; design: scale not given: the % may be the effect or the level left
# Ileum [19] = experiment: Vasorelaxant activity in K+-depolarized guinea pig ileum longitudinal smooth muscle assessed as inhibition of calcium-induced contraction at 1 uM; assay type: functional; details: Cavia porcellus
SMILES,EC50 [2] [nM],IC50 (Ileum [6]) [nM],inhibition at 100 µM (Ileum [3]) [%],inhibition at 100 µM (Aorta [4]) [%],Activity [5] [%],Activity [12] [%],further results
CCc1c(C)cc(C)cc1OC[C@@H](O)CNC(C)C,3590,–,–,30,40,–,Activity [8]: 76%
CCOc1ccc(NC(=O)CCN(CC)CC)cc1,1050,–,–,11,30,79,–
COc1ccccc1NC(=O)OCC1CCCCN1C (configuration not stated),970,18400,73,10,17,87,–
Cc1ccccc1CC(=O)c1ccc(O)c(CN(C)C)c1O,840,–,–,4,–,–,Activity [7]: 48%; pKa [17]: 10.7; Activity [1]: 78%
CN(Cc1ccccc1)Cc1ccnc(Br)c1O,1110,3280,–,2,6,70,inhibition at 50 µM (Ileum [9]): 57%
COc1cc2c(cc1OC)[C@H]1CC(=O)[C@H]3CCC[C@H]3N1CC2,2170,–,–,3,4,64,–
Cc1cc(C(C)(C)C)cc(C)c1NC(=O)CN1CCOCC1,840,–,–,26,29,–,Activity [15]: 87%
CC(C)NC[C@@H](O)COc1cccc2ccccc12 [DEXPROPRANOLOL],–,–,74,36,–,–,Activity [7]: 26%; Activity [8]: 92%
COc1ccc(CN(CCN(C)C)c2ccccn2)cc1 [PYRILAMINE],6260,–,–,23,47,81,–

# Now from value to compound, other results behind:
EC50 [2] [nM],IC50 (Ileum [6]) [nM],SMILES,inhibition at 100 µM (Ileum [3]) [%],inhibition at 100 µM (Aorta [4]) [%],Activity [5] [%],Activity [12] [%],further results
300,20300,CN(C)CCNc1cc(-c2cccnc2)nc2ccccc12,72,5,4,–,Activity [1]: 76%
310,14100,O=S(=O)(c1ccc(Cl)cc1)N(C1CCNCC1)C1CC1,–,19,–,–,Activity [7]: 64%; Activity [8]: 76%; inhibition at 50 µM (Ileum [9]): 89%
430,–,O=S(=O)(c1cccc2c(Cl)cccc12)N1CCCNCC1,–,–,–,98,Activity [7]: 46%; inhibition at 10 µM (Ileum [10]): 40%; inhibition at 50 µM (Aorta [11]): 43%
70,–,CCO[C@]1(c2ccc(Br)cc2)SC=C(C)n2c1noc2=O,3,11,–,–,Activity [13]: 58%; Activity [14]: 16%
730,16500,CC(C)(CNC(=S)Nc1ccccc1)N1CCOCC1,76,20,10,94,–
340,–,COc1ccc(Cl)cc1NC(=O)N1CCN(C)CC1,44,7,10,–,Activity [8]: 67%
520,–,O=C(COc1ccccc1Cl)N1CCNCC1,–,1,3,–,Activity [8]: 60%
250,–,CCN(CC)CCOc1ccc2ccc(=O)oc2c1,22,14,28,–,Activity [15]: 67%
450,–,CN1CCN(S(=O)(=O)c2cccc3cccnc23)CC1,28,18,–,–,Activity [7]: 19%; inhibition at 10 µM (L-type calcium channel): 60%; Activity [15]: 84%
350,20200,CN(C)CCNC(=O)c1cc2ccccc2cc1O,61,13,35,90,Ki [16]: 450 nM
250,9340,CN(C)CCOC(c1ccc(Cl)cc1)c1ccccn1 (configuration not stated) [CARBINOXAMINE],–,28,48,76,inhibition at 50 µM (Ileum [9]): 62%; EC30 [2]: 480 nM; Ki [16]: 1080 nM
790,110,COc1ccc([C@@H]2Sc3ccccc3N(CCN(C)C)C(=O)[C@@H]2OC(C)=O)cc1 [DILTIAZEM],–,88,–,–,Activity [18]: 94%; Activity [15]: 78%; inhibition at 1 µM (Ileum [19]): 98%; EC30 [2]: 70 nM; IC50 [2]: 2600 nM
